# High-throughput results as filed in PubChem.
# Redox H2O2 prof: compounds producing H2O2 with reducing agent – biochemical, NIH compound library profiling, artefact control for MLSCN library redox annotation, primary screen. activation, % at 10 µM. actives 0.03% (n = 200,000). DTT-dependent redox cycling H2O2, phenol red/HRP absorbance; 100% = 100 µM peroxide control, 0% = buffer;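 active = activation of at least 50% relative to the plate's high and low controls in the primary single-dose screen; inactive = activation below 50%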;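 note: compound incubated with DTT at 0.8 mM final as the reducing agent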
# Calpain2 inh: blocks pig calpain II enzyme activity | actives 0.37% (n = 220,000) | purified calpain II, fluorogenic peptide substrate, 30 min | inhibition, % at 16 µM;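 active = inhibition above about 50%, limit read from the data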
# PKD1 kinase inh: inhibitors of human PKD1 kinase | Q15139 | PKD1 kinase fluorescence polarization assay | inhibition, % (no concentration beside the values) | actives 0.056% (n = 200,000) | AID 797; in the data active = inhibition above about 50%
# Pf gametocyte: kills late stage P. falciparum gametocytes; P. falciparum stage V gametocytes, ATP luminescence, 24 h; inhibition, % at 10.9 µM; actives 0.065% (n = 150,000); AID 743093;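 active = inhibition above the mean plus 3 SD of compounds within the control limits, set per campaign, cut at about 38% in these data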
# Efa HMGR inh: E. faecalis class II HMG-CoA reductase inhibition | purified E. faecalis HMGR, NADPH absorbance 340 nm kinetic | inhibition, % at 10 µM | actives 0.41% (n = 190,000) | AID 1066;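 active = inhibition above a set limit, the median over all tested compounds plus 3 SD, cut at about 9.5% in these data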;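 note: enzyme runs in reverse so mevalonate oxidation gives rising NADPH absorbance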
# Rad51 HR inh: blocks human Rad51 in homologous recombination. hRad51 DNA strand exchange, fluorescence dequenching. actives 0.085% (n = 200,000). inhibition, % at 10 µM. Q06609;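 active = inhibition above 40% at the single screening dose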
#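 Material: human Rad51–ssDNA filaments; Probe or stimulus: labelled 47-mer dsDNA for strand exchange; Doses: single 10 µM dose; Incubation: 37 °C 15-min filament assembly, 30-min compound preincubation, 15-min exchange; Technique: FRET fluorescence dequenching, excitation 485 nm, emission 520 nm; Measure: Fluorescence-based percent inhibition, control- and blank-normalised; Benchmarks: plate control and blank wells.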
# A number is an active result; 0 = inactive; - = no result shown. In the library only some 0.81% were active in any assay of this set; here they are far more common.
SMILES,Redox H2O2 prof,Calpain2 inh,PKD1 kinase inh,Pf gametocyte,Efa HMGR inh,Rad51 HR inh
CCOc1ccc(S(=O)(=O)Nc2cc(SCC(=O)O)c(O)c3ccccc23)cc1,-,-,-,0,-,-
O=C(Nc1ccncc1)c1ccc(C(=O)Nc2ccncc2)cc1,0,0,0,0,18.2,0
Cc1ccc(CNC(=O)c2ccc3c(=O)n(CC4CCCO4)c(=S)[nH]c3c2)cc1 (stereo unspecified),0,81.5,0,0,0,0
CCOC(=O)c1cn(-c2c(C)n(C)n(-c3ccccc3)c2=O)c2c(F)c(F)c(F)cc2c1=O,-,0,-,0,-,0
O=C(Nc1ccc(-c2nc3ccccc3o2)cc1)c1ccc2c(c1)OCO2,0,0,0,-,0,87.2
O=C(CN1C(=O)c2ccccc2C1=O)Nc1ccc(-c2nc3ccccc3o2)cc1,0,95.9,0,-,0,0
COc1ccc([C@H]2CC(=O)C=C(c3cccc4c3Oc3ccccc3S4)C2)cc1,-,-,-,0,-,-
CC(=O)NCC1(O)CCCC(C)C1 (stereo unspecified),-,0,-,0,-,0
O=C(NC(NC(=S)Nc1ccccc1C(=O)O)C(Cl)(Cl)Cl)c1ccco1 (stereo unspecified),0,0,0,0,0,-
NS(=O)(=O)c1ccc(NC(=O)COc2ccc(C(=O)c3ccc(F)cc3)cc2)cc1,-,0,-,0,-,0
CCOc1ccc(C(=O)NCC2CCCO2)cc1OCC (stereo unspecified),0,0,0,0,13.0,0
O=C(O)c1cccc(Oc2ccc([N+](=O)[O-])cc2)c1,0,0,0,-,0,0
CCOC(=O)c1c(-c2ccccc2)csc1NC(=O)CSc1nnnn1C,0,0,0,0,0,0
COc1cc2c(cc1OC)CN(C(=S)Nc1ccccc1Cl)CC2,0,0,0,0,0,0
O=c1cc(CSc2ccc([N+](=O)[O-])cc2)nc2sccn12,0,0,0,0,14.6,0
Cc1cc(Cl)ccc1NC(=S)NC1CCCC1,-,-,-,0,-,-
COc1ccc(C2/C(=C(\O)c3ccc4c(c3)OCCO4)C(=O)C(=O)N2CCCN(C)C)cc1 (stereo unspecified),0,0,0,0,0,0
COC(=O)c1cc(S(=O)(=O)NCc2ccc(S(N)(=O)=O)cc2)oc1C,-,0,-,0,-,0
O=C(NC(NC(=S)Nc1ccccc1C(=O)O)C(Cl)(Cl)Cl)c1ccccc1 (stereo unspecified),0,0,0,-,16.6,0
COC(=O)[C@@]1(Cc2ccc(F)cc2)[C@H]2c3cc(C(=O)N(C)C)n(Cc4nc5ccccc5[nH]4)c3C[C@H]2CN1C(=O)c1ccccc1,0,0,0,-,11.5,0
COc1ccc(C)c2sc(N(CCCN(C)C)C(=O)c3ccc(S(=O)(=O)N(C)C)cc3)nc12,0,0,0,0,0,47.4
O=Cc1cccc2ccc3cccc(C(=O)O)c3c12,-,-,-,0,-,-
CCOc1ccc(NS(=O)(=O)c2ccc(NC(=S)NC(=O)CC(C)C)cc2)cc1,0,52.1,0,0,0,0
CCOc1cc(NC(=O)c2ccccn2)c(OCC)cc1NC(=O)c1ccc(C)cc1,0,0,0,0,13.3,0
O=c1c2ccccc2nc(/C=C/c2cccnc2)n1CCc1ccccc1,-,0,-,0,-,0
SMILES,Redox H2O2 prof,Calpain2 inh,PKD1 kinase inh,Pf gametocyte,Efa HMGR inh,Rad51 HR inh
CCS(=O)(=O)c1ccc(S(=O)(=O)CC)s1,0,51.6,0,-,0,0
O=C1CN(C(=O)COC(=O)c2ccc[n+]([O-])c2)c2ccccc2N1,0,0,0,0,0,0
CCN(CC)c1ccc(-c2n[nH]c(=S)n2-c2ccccc2C)cc1,0,0,0,0,14.1,0
Cn1c(N=Nc2ccccc2)nc2ccccc21,0,0,0,0,0,-
CC1(C)CNC(=O)c2sc(NC(=O)c3ccccc3)nc2C1,0,0,0,0,13.9,0
Cc1cccc(N/N=C(\C#N)S(=O)(=O)C(C)(C)C)c1,0,0,0,0,16.6,0
CC(C)(c1ccccc1)c1ccc(OCC(O)CNC2CCN(Cc3ccccc3)CC2)cc1 (stereo unspecified),0,0,0,0,0,0
CC1CCCCC1NC(=S)Nc1ccc(Cl)cc1Cl (stereo unspecified),0,0,0,0,0,40.7
CC(C)(C)[C@H]1C=C(C(=O)N2CCN(Cc3ccc4c(c3)OCO4)CC2)O[C@@H](OCc2ccc(CO)cc2)C1,0,0,0,-,19.2,0
CCC(=O)NC1(C(F)(F)F)C(=O)Nc2c1c(=O)[nH]c(=O)n2CC(C)C (stereo unspecified),-,0,-,0,-,0
COc1ccc(C(=O)NCC2CCCO2)cc1OC (stereo unspecified),-,0,-,0,-,0
COc1cccc(C2NC(=O)NC(O)(C(F)(F)F)C2C(=O)c2cccnc2)c1OC (stereo unspecified),0,0,0,0,18.7,0
Cc1cc2cc3c(=O)[nH]c(=O)[nH]c3nc2cc1C,-,0,-,-,-,0
Fc1cccc(Cl)c1CSc1ccc(-c2cccnc2)nn1,0,64.2,0,0,0,0
c1cc(Nc2cccc3nccnc23)c2nccnc2c1,0,0,0,0,0,0
O=C(Nc1cccc2ccccc12)c1ccccc1NS(=O)(=O)c1cccc2cccnc12,0,0,0,0,0,0
Nc1nc(SCc2ccccc2Cl)ns1,0,0,0,-,12.8,0
COc1cccc(/C=C/C(=O)c2cccc([N+](=O)[O-])c2)c1OC,0,0,0,0,0,80.3
CCOc1ccc2ccccc2c1CNCCN1CCOCC1,0,0,0,-,10.3,0
O=C(CCCCn1c(=O)c2ccccc2n(CC(=O)Nc2ccc(F)cc2)c1=O)NCc1ccco1,0,63.6,0,0,0,-
Clc1cccc(CN2CCC(Cc3ccccc3)CC2)c1,0,0,0,-,14.2,0
Cc1cccc(COCC(Cc2ccccc2)N2CCN(C(=O)c3cccc(Cl)c3)CCC2=O)c1 (stereo unspecified),0,0,0,0,0,0
O=C1C=C(c2ccc(C(=O)O)cc2)C[C@@H](c2ccc3c(c2)OCO3)C1,-,-,-,0,-,-
O=C(NCc1ccco1)c1cccc(Nc2nc3ccc(Br)cc3[nH]2)c1,0,82.2,0,-,0,0
CN(C)c1ccc(N=Nc2nc3ccccc3n2C)cc1,-,0,-,48.5,-,-
O=C(COc1ccc(Cl)cc1)Nc1nnc(C2=COCCO2)o1,0,0,0,-,0,0
Cc1ccc(SCc2cc(=O)n3ccsc3n2)c(C)c1,0,0,0,-,0,0
Nc1cccc(Oc2ccc([N+](=O)[O-])cc2)c1,0,0,0,0,10.1,0
O=C(O)C1C2CCC(O2)C1C(=O)Nc1cccc(Cl)c1 (stereo unspecified),-,-,-,0,-,-
Cc1ccc(C(=O)Oc2ccccc2N2C(=O)C3CCCCC3C2=O)cc1 (stereo unspecified),0,0,0,0,0,-
